# Experimental data: ChEMBL document CHEMBL1158403, “Discovery of CP-533536: an EP2 receptor selective prostaglandin E2 (PGE2) agonist that induces local bone formation” (Bioorg Med Chem Lett, 2009)
# pEC50, pIC50: −log10 of the molar value.
# Experiments:
# [1] = molecular target: T1, Prostaglandin E2 receptor EP2 subtype (Rattus norvegicus, UniProt Q62928); test: Inhibition of rat EP2 receptor expressed in HEK293 cells; assay type: cell-based
# Summary of the method: (§1)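 Rat EP₂ or rat EP₄ receptor stably transfected into HEK-293 cells. Membranes were prepared from these cells for the receptor binding assay.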
# [2] = molecular target: T1, Prostaglandin E2 receptor EP2 subtype; test: Agonist activity against rat EP2 receptor expressed in HEK293 cells assessed as stimulation of cAMP release; assay type: functional, cell-based
# [3] = molecular target: T2, Prostaglandin E2 receptor EP4 subtype (Rattus norvegicus, UniProt P43114); test: Inhibition of rat EP4 receptor expressed in HEK293 cells; assay type: cell-based; summary of the method: as §1
# T2 sequence (P43114 whole entry): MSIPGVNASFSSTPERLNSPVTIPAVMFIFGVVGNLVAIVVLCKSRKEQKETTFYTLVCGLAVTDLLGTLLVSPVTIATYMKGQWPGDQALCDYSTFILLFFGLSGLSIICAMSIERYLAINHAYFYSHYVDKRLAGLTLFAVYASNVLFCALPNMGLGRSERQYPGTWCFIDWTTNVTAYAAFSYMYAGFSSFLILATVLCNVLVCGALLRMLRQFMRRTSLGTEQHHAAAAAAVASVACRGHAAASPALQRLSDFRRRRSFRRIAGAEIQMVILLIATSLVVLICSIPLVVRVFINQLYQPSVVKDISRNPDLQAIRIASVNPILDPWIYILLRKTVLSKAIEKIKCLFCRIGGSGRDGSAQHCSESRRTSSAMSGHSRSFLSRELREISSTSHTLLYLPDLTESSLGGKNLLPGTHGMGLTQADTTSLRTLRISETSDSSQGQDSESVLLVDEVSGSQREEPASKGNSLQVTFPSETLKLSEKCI
# Rattus norvegicus [4] = test: Induction of bone formation in rat assessed as total bone area at 1 mg/kg by peripheral quantitative computerized tomography
# Rattus norvegicus [5] = test: Induction of bone formation in rat assessed as bone mineral content at 3 mg/kg by peripheral quantitative computerized tomography
# Rattus norvegicus [6] = test: Induction of bone formation in rat assessed as bone mineral density at 3 mg/kg by peripheral quantitative computerized tomography
# Rattus norvegicus [7] = test: Induction of bone formation in rat assessed as bone mineral density at 0.3 mg/kg by peripheral quantitative computerized tomography
# Rattus norvegicus [8] = test: Induction of bone formation in rat assessed as total bone area at 3 mg/kg by peripheral quantitative computerized tomography
# Rattus norvegicus [9] = test: Induction of bone formation in rat assessed as bone mineral content at 1 mg/kg by peripheral quantitative computerized tomography
# [10] = Clearance in Sprague-Dawley rat at 1 mg/kg, iv; assay type: ADME, organism-based; parameters: dose 1 mg/kg, route intravenous; conditions: in vivo
# Summary of the method: (§2)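 Male Sprague–Dawley rats were given a single i.v. dose of 1 mg/kg. Half-life, clearance and steady-state volume of distribution were derived from the plasma pharmacokinetic profile.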
# [11] = Half life in Sprague-Dawley rat at 1 mg/kg, iv; assay type: ADME, organism-based; parameters: dose 1 mg/kg, route intravenous; conditions: in vivo; summary of the method: as §2
# Rattus norvegicus [12] = test: Induction of bone formation in rat assessed as total bone area at 0.3 mg/kg by peripheral quantitative computerized tomography
# Rattus norvegicus [13] = test: Induction of bone formation in rat assessed as bone mineral density at 1 mg/kg by peripheral quantitative computerized tomography
# [14] = Volume of distribution at steady state in Sprague-Dawley rat at 1 mg/kg, iv; assay type: ADME, organism-based; parameters: dose 1 mg/kg, route intravenous; conditions: in vivo, read-out: Vdss; summary of the method: as §2
# Rattus norvegicus [15] = test: Induction of bone formation in rat assessed as bone mineral content at 0.3 mg/kg by peripheral quantitative computerized tomography
# [16] = molecular target: T2, Prostaglandin E2 receptor EP4 subtype; test: Agonist activity against rat EP4 receptor expressed in HEK293 cells assessed as stimulation of cAMP release; assay type: functional, cell-based
# T1 sequence (Q62928 whole entry): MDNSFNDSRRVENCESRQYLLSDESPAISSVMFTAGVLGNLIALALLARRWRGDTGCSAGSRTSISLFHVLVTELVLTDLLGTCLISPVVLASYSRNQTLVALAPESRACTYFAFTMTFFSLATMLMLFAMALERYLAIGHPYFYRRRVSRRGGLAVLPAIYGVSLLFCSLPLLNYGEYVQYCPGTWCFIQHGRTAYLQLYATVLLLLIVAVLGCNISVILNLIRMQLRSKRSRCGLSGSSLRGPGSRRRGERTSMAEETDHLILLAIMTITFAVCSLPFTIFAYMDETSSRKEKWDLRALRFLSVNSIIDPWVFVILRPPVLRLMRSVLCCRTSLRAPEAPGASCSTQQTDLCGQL
SMILES,pIC50 [1],pEC50 [2],pIC50 [3],other results
CC(C)(C)c1ccc(CN(Cc2cccc(CCC(=O)O)c2)S(=O)(=O)c2ccccn2)cc1,7.28,8.64,< 5.49,–
CC(C)(C)c1ccc(CN(Cc2cccc(CCC(=O)O)c2)S(=O)(=O)c2ccc(Cl)cc2)cc1,< 5.49,–,< 5.49,–
CCCCc1ccc(CN(Cc2ccccc2OCC(=O)O)S(C)(=O)=O)cc1,< 5.49,–,< 5.49,–
CCCCc1ccc(CN(Cc2cccc(CCC(=O)O)c2)S(C)(=O)=O)cc1,6.57,7.46,< 5.49,–
CC(C)CC(O)CCCN(CCCCCCC(=O)O)S(C)(=O)=O (centres undefined),5.60,–,< 5.49,–
CCCCc1ccc(CN(CCc2ccc(CC(=O)O)cc2)S(C)(=O)=O)cc1,6.08,6.38,< 5.49,–
CCCCCC(O)CCCN(CCCCCCC(=O)O)S(C)(=O)=O (centres undefined),6.65,6.87,5.60,–
CC(C)(C)c1ccc(CN(Cc2cccc(CCC(=O)O)c2)S(=O)(=O)c2ccccc2)cc1,6.56,9.70,< 5.49,–
CCCCCC(O)CCCN(CCCCCC(=O)O)S(C)(=O)=O (centres undefined),6.04,–,–,–
CCCCCC(O)CCCN(CCCCC(=O)O)S(C)(=O)=O (centres undefined),< 5.49,–,–,–
CCCCc1ccc(CN(c2ccccc2CCCC(=O)O)S(C)(=O)=O)cc1,6.31,6.99,< 5.49,–
CCCCc1ccc(CN(c2ccc(CCCC(=O)O)cc2)S(C)(=O)=O)cc1,6.18,6.23,< 5.49,–
CCCCc1ccc(CN(c2cccc(CCC(=O)O)c2)S(C)(=O)=O)cc1,< 5.49,–,< 5.49,–
CC(C)(C)c1ccc(CN(Cc2cccc(OCC(=O)O)c2)S(=O)(=O)c2cccnc2)cc1,7.30,9.52,< 5.49,Activity (Rattus norvegicus [4]): 4.4%; Activity (Rattus norvegicus [5]): 53.5%; Activity (Rattus norvegicus [6]): 27.5%; Activity (Rattus norvegicus [7]): 7.5%; Activity (Rattus norvegicus [8]): 20.6%; Activity (Rattus norvegicus [9]): 26.3%; clearance [10]: 56 mL/min/kg; half-life [11]: 19.8 min; Activity (Rattus norvegicus [12]): -4.7%; Activity (Rattus norvegicus [13]): 20.7%; Vd [14]: 0.49 L/kg; Activity (Rattus norvegicus [15]): 2.5%
CCCCC[C@H](O)/C=C/[C@H]1[C@H](O)CC(=O)[C@@H]1C/C=C\CCCC(=O)O [DINOPROSTONE],–,–,8.68,pEC50 [16]: 9.15

# Second part, led by results:
pIC50 [1],pEC50 [2],pIC50 [3],SMILES,other results
7.20,8.96,< 5.49,CC(C)(C)c1ccc(CN(Cc2cccc(CCC(=O)O)c2)S(=O)(=O)c2nccs2)cc1,–
6.80,7.03,< 5.49,CCCCc1ccc(CN(CCCCCCC(=O)O)S(C)(=O)=O)cc1,–
6.10,6.69,< 5.49,CC(C)(C)c1ccc(CN(Cc2cccc(OCC(=O)O)c2)S(C)(=O)=O)cc1,–
6.23,–,5.61,CC(C)(C)c1ccc(CN(CCCCCCC(=O)O)S(C)(=O)=O)cc1,–
6.30,6.37,< 5.49,CCCCC(O)c1ccc(CN(CCCCCCC(=O)O)S(C)(=O)=O)cc1 (centres undefined),–
6.42,7.32,< 5.49,CC(C)(C)c1ccc(CN(Cc2cccc(CCC(=O)O)c2)S(C)(=O)=O)cc1,–
6.54,6.34,< 5.49,CS(=O)(=O)N(CCCCCCC(=O)O)Cc1ccc(-c2ccccc2)cc1,–
6.15,6.39,< 5.49,CCCCc1ccc(CN(CCCCOCC(=O)O)S(C)(=O)=O)cc1,–
6.20,6.05,< 5.49,CCCCCC(=O)c1ccc(CN(CCCCCCC(=O)O)S(C)(=O)=O)cc1,–
7.03,7.36,< 5.49,CCCCCC(O)c1ccc(CN(CCCCCCC(=O)O)S(C)(=O)=O)cc1 (centres undefined),–
5.50,–,< 5.49,CCCCc1ccc(CN(CCCOc2cccc(C(=O)O)c2)S(C)(=O)=O)cc1,–
